Values after ≈ are worked out from the molar mass of the structure shown.
Tests used:
[1] = Intrinsic clearance in cynomolgus monkey hepatocytes; assay type: ADME, cell-based, Macaca fascicularis, Hepatocyte; settings: read-out: CLH
[2] = Oral bioavailability in cynomolgus monkey; assay type: ADME, organism-based, Macaca fascicularis; settings: in vivo
[3] = Intrinsic clearance in rat hepatocytes; assay type: ADME, cell-based, Hepatocyte; settings: read-out: CLH
[4] = Permeability of the compound measured at 18 hrs by PAMPA; assay type: ADME; settings: read-out: permeability
In short: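 PAMPA sandwich format. Donor: compound diluted to 150 μM (DMSO <2%) in 0.05 M MOPSO pH 6.5 with 0.5% glycocholic acid. Acceptor: 0.05 M MOPSO pH 6.5. Membrane of 10% egg lecithin with 0.5% cholesterol in dodecane. Donor measured at start; acceptor and donor measured at ~18 hr.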

[5] = Selectivity ratio of IC50 for human CYP11B1 expressed in human renal leiomyoblastoma cells harboring FDXR/FDX to IC50 for human CYP11B2 expressed in human renal leiomyoblastoma cells harboring FDXR/FDX; assay type: cell-based
In short: (§1)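 Cells with endogenous FDXR/FDX and no detectable CYP11B activity, stably transfected (CMV promoter, neomycin selection, G-418 400 µg/mL) with CYP11B1 or CYP11B2 of the named species. Assayed in DMEM/F12 with 2.5% charcoal-treated FCS. Substrate 1 µM 11-deoxycorticosterone (B2) or 11-deoxycortisol (B1), 16 hr. Aldosterone or cortisol in supernatant measured by HTRF. IC50 from 4-parameter MMF fit; selectivity factor is the B1/B2 IC50 ratio.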

[6] = biological target: T1, Cytochrome P450 11B2, mitochondrial (Homo sapiens, UniProt P19099); test: Inhibition of human CYP11B2 expressed in human renal leiomyoblastoma cells harboring FDXR/FDX using 1-deoxycorticosterone as substrate by HTRF assay; assay type: cell-based; in short: as §1
T1 sequence (P19099 whole entry): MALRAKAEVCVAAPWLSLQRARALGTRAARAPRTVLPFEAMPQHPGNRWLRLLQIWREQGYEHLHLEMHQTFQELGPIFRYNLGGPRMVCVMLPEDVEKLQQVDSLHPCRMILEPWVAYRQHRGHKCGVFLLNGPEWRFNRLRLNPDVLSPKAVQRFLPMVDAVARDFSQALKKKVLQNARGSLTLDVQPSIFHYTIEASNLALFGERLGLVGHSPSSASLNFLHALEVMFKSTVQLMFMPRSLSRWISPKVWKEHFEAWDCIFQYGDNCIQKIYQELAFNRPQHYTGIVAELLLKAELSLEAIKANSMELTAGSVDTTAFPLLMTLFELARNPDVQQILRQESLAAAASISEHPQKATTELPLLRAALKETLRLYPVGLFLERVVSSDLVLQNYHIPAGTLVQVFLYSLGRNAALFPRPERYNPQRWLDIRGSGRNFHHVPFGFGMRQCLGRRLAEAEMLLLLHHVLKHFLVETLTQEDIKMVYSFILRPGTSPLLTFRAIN

[7] = AUC (0 to infinity) in Wister-Han rat at 3 mg/kg, po administered as single dose by LC/MS-MS analysis; assay type: ADME, organism-based; set-up: dose 3 mg/kg, route oral, time infinity; settings: Wistar-Han, in vivo
In short: (§2)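 Male Wistar-Han rats, single dose. IV 1 mg/kg, compound at 0.5 mg/mL in NMP:saline 30/70 (v/v). Oral 3 mg/kg, 0.25 mg/mL in 2% Klucel with 0.1% Polysorbate 80. Three rats per time point. Heparinized blood taken at eight (iv) or seven (po) time points, plasma stored at -20 °C. Plasma levels by LC/MS-MS. Non-compartmental analysis.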

[8] = Dose normalized AUC in Wister-Han rat at 1 mg/kg, iv or 3 mg/kg, po administered as single dose by LC/MS-MS analysis; assay type: ADME, organism-based; settings: in vivo; in short: as §2
[9] = Protein binding in cynomolgus monkey plasma assessed as unbound fraction at 1 uM by micro-equilibrium dialysis based LC-MS/MS analysis; assay type: ADME, cell-free, Macaca fascicularis
In short: (§3)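 Equilibrium dialysis of pooled rat or cynomolgus plasma against Soerensen buffer pH 7.4, 12–14 kDa cut-off membrane. Compounds tested in cassettes of 2–5 at 1 μM initial total concentration, with diazepam as control. Dialysis 5 hr at 37 °C under 5% CO₂. Unbound percentage by LC/MS-MS.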

[10] = Dose normalized AUC in cynomolgus monkey; assay type: ADME, Macaca fascicularis; settings: in vivo
[11] = Solubility of the compound in phosphate buffer at pH 6.5 shaken for 2 hrs followed by overnight incubation; assay type: physicochemical
In short: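 Lyophilisation solubility assay run in duplicate from 10 mM DMSO stock. DMSO evaporated and residue redissolved in 0.05 M phosphate, pH 6.5. Stirred 1 hr, shaken 2 hr, left overnight, then filtered. Filtrate and a 1/10 dilution analysed by HPLC-UV against a four-point calibration.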

[12] = Intrinsic clearance in rat liver microsomes preincubated for 10 mins followed by NADPH regenerating system addition and measured up to 30 mins by LC/MS-MS analysis; assay type: ADME, Microsome
In short: (§4)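 Liver microsomes at 0.5 mg protein/mL in 100 mM potassium phosphate, pH 7.4. Compound preincubated 10 min at 37 °C. Intrinsic clearance scaled using the well-stirred liver model.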

[13] = Plasma clearance in Wister-Han rat at 1 mg/kg, iv administered as single dose by LC/MS-MS analysis; assay type: ADME, organism-based; settings: Wistar-Han; in short: as §2
[14] = Oral bioavailability in Wister-Han rat at 3 mg/kg administered as single dose by LC/MS-MS analysis; assay type: ADME, organism-based; settings: Wistar-Han, in vivo; in short: as §2
[15] = Protein binding in rat plasma assessed as unbound fraction at 1 uM by micro-equilibrium dialysis based LC-MS/MS analysis; assay type: ADME, cell-free; in short: as §3
[16] = Plasma clearance in iv dosed cynomolgus monkey; assay type: ADME, organism-based, Macaca fascicularis
Cytochrome P450 2D6 = Cytochrome P450 2D6 (Homo sapiens, UniProt P10635); test: Inhibition of CYP2D6 (unknown origin); assay type: ADME
Cytochrome P450 2C9 = Cytochrome P450 2C9 (Homo sapiens, UniProt P11712); test: Inhibition of CYP2C9 (unknown origin); assay type: ADME
[17] = biological target: T2, Cytochrome P450 11B1, mitochondrial (Homo sapiens, UniProt P15538); test: Inhibition of human CYP11B1 expressed in human renal leiomyoblastoma cells harboring FDXR/FDX using 1-deoxycortisol as substrate by HTRF assay; assay type: ADME, cell-based; in short: as §1
T2 sequence (P15538 whole entry): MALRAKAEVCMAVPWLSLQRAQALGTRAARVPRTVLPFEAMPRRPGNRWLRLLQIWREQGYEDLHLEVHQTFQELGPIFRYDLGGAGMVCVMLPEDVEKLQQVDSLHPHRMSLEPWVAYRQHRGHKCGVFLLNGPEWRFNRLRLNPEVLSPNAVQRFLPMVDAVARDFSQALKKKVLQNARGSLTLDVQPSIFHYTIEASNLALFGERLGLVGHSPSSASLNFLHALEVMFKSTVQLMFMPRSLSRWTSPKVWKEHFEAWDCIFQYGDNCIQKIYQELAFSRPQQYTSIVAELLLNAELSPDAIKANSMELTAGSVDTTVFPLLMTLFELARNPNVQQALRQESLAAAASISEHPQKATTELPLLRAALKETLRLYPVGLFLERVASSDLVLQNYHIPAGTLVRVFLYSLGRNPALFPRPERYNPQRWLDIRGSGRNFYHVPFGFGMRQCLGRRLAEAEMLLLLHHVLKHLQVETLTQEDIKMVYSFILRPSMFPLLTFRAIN

Cytochrome P450 3A4 = Cytochrome P450 3A4 (Homo sapiens, UniProt P08684); test: Inhibition of CYP3A4 (unknown origin); assay type: ADME
[18] = Octanol-water distribution coefficient, log D of the compound by carrier-mediated distribution system; assay type: physicochemical
[19] = Intrinsic clearance in human liver microsomes preincubated for 10 mins followed by NADPH regenerating system addition and measured up to 30 mins by LC/MS-MS analysis; assay type: ADME, Microsome; settings: read-out: CLH; in short: as §4
[20] = Intrinsic clearance in mouse liver microsomes preincubated for 10 mins followed by NADPH regenerating system addition and measured up to 30 mins by LC/MS-MS analysis; assay type: ADME, Microsome; in short: as §4

Cytochrome P450 2D6, sequence (P10635 whole entry): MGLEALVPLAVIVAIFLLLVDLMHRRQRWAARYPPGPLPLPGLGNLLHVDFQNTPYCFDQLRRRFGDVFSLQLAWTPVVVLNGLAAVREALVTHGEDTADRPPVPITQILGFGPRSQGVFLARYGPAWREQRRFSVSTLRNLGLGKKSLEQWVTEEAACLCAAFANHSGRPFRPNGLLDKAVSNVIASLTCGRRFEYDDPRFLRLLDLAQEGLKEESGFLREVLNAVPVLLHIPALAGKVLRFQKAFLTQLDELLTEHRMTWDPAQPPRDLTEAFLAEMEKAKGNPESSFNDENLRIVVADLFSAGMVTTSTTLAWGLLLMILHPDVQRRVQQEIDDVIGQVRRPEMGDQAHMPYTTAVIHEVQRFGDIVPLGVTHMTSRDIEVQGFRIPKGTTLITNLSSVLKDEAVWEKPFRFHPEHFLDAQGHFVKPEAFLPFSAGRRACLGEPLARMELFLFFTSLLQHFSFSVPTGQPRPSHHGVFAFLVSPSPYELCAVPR
Cytochrome P450 3A4, sequence (P08684 whole entry): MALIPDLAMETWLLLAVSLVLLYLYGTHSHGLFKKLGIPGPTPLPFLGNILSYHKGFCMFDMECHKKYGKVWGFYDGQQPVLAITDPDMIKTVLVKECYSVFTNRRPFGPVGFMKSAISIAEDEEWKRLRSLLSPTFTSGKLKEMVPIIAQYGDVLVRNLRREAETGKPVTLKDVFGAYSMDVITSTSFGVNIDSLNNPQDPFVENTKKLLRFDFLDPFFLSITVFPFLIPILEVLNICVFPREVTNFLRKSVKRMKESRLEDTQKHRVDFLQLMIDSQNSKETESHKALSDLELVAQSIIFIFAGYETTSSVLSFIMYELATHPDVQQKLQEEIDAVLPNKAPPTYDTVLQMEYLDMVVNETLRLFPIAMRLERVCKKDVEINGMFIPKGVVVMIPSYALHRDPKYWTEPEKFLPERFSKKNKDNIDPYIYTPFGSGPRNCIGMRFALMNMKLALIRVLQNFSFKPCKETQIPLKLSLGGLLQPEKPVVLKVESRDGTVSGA
Cytochrome P450 2C9, sequence (P11712 whole entry): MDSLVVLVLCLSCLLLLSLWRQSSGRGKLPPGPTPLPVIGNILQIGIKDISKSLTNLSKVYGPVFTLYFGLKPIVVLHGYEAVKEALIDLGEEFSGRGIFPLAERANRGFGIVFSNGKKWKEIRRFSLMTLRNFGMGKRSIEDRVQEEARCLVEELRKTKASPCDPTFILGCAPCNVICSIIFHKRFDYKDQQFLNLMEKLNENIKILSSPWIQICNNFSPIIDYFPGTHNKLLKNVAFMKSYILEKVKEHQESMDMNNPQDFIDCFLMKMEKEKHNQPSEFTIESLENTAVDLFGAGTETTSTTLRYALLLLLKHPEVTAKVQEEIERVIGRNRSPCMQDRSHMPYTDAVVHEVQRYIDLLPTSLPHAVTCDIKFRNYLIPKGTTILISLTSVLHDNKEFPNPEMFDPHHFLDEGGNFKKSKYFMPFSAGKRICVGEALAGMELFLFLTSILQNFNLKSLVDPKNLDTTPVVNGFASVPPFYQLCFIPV

Structure (SMILES)	IC50 [6] [µM]	IC50 (Cytochrome P450 2D6) [µM]	IC50 (Cytochrome P450 2C9) [µM]	IC50 [17] [µM]	IC50 (Cytochrome P450 3A4) [µM]	logD [18]	predicted hepatic clearance [19] [mL/min/kg]	predicted hepatic clearance (CLH) [20] [mL/min/kg]	Ratio IC50 [5]	also measured
CC1Cc2cc(Cl)ccc2C(=O)N1c1cccnc1 (stereo unspecified)	0.761	> 50	> 50	> 10	> 50	–	–	–	> 13	–
N#Cc1ccc2c(c1)CN(c1cccnc1)C2=O	0.232	–	–	15.5	–	1.35	8.7	45.6	67	–
CC1CN(c2cccnc2)C(=O)c2ccc(Cl)cc21 (stereo unspecified)	0.164	> 50	> 50	2.59	> 50	–	6.6	45	16	–

Further compounds by falling IC50 [6], results first:

IC50 [6] [µM]	IC50 (Cytochrome P450 2D6) [µM]	IC50 (Cytochrome P450 2C9) [µM]	IC50 [17] [µM]	IC50 (Cytochrome P450 3A4) [µM]	logD [18]	predicted hepatic clearance [19] [mL/min/kg]	predicted hepatic clearance (CLH) [20] [mL/min/kg]	Structure (SMILES)	Ratio IC50 [5]	also measured
1.54	> 50	> 50	> 10	> 50	–	–	–	CC1(C)CN(c2cccnc2)C(=O)c2ccc(Cl)cc21	> 7	–
0.061	–	–	5	–	2.25	< 3.5	< 20.2	O=C1c2ccc(Cl)cc2CCN1c1cccnc1	82	–
0.028	–	–	5.21	–	2.14	< 3.5	< 20.2	CCC(=O)N[C@@H]1CCCc2c1cncc2N1Cc2cc(Cl)ccc2C1=O	186	Papp at 18 h [4]: 3.63 ×10⁻⁶ cm/s; solubility at 2 h [11]: > 460 µg/mL
0.002	–	–	–	–	–	–	–	Cn1cc(C(=O)N2CC3(C2)CN(c2cncc(N4C(=O)c5ccc(Cl)cc5C4(C)C)c2)C3)cn1	5680	CLint scaled [1]: < 3 mL/min/kg; bioavailability [2]: 37%; CLint scaled [3]: < 4.4 mL/min/kg; Papp at 18 h [4]: 3.63 ×10⁻⁶ cm/s; AUC(0-inf) [7]: 5660 ng·h/mL; AUC/dose [8]: 1889 kg·ng·h/mL/mg; fraction unbound at 1 µM [9]: 0.036; AUC/dose [10]: 3111 kg·ng·h/mL/mg; solubility at 2 h [11]: 44 µg/mL (≈ 92.2 µM); predicted hepatic clearance (CLH) [12]: 6.4 mL/min/kg; clearance [13]: 6.4 mL/min/kg; bioavailability [14]: 69%; fraction unbound at 1 µM [15]: 0.066; clearance [16]: 2.1 mL/min/kg

Reference: ChEMBL document CHEMBL4616681, “Discovery of 3-Pyridyl Isoindolin-1-one Derivatives as Potent, Selective, and Orally Active Aldosterone Synthase (CYP11B2) Inhibitors” (J Med Chem, 2020)
